In ChEMBL document CHEMBL1123002, “Resolution of 5,6-dihydroxy-2-(N,N-di-n-propylamino)tetralin in relation to the structural and stereochemical requirements for centrally acting dopamine agonists” (J Med Chem, 1985) one finds IC50, Control and Stereotypy score data, which are given here for three compounds.

In test [1] the target is Dopamine receptor. As to the kind of experiment: Inhibitory activity against [3H]NPA binding (0.45) to dopamine receptors in striata of female wistar rats. It is filed as protein assay. The method, boiled down: (§1)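 Rat striatal membranes prepared in 15 mM Tris-HCl with 1 mM EDTA and 0.01% ascorbate, pH 7.5, washed by repeated 35000g spins. Incubated in triplicate for 30 min at 25 °C with 0.46 nM [³H]NPA and competitor over 10⁻¹¹–10⁻⁵ M. Nonspecific binding defined with 10⁻⁶ M (+)-butaclamol. Bound label collected on GF/B filters and counted by scintillation. IC50 from log-probit analysis of at least three determinations.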

Test [2] concerns Rattus norvegicus. Description: In vivo dopaminergic activity was assessed by measuring the decrease of DA metabolite (HVA) levels in rat brain at dose 0.25 umol/kg. It counts as functional. Also noted: scale not given: the % may be the effect or the level left. In short, it runs like this: (§2)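 Female Wistar-derived rats (160–220 g) given drug ip in saline with 0.1% sodium bisulfite. Killed by decapitation 40 min later. Striata dissected, frozen on dry ice, stored at -80 °C, then homogenized in 0.1 M perchloric acid and centrifuged. DA, HVA and DOPAC in the supernatant measured by Sephadex G10 cleanup and reverse-phase HPLC with amperometric detection, compared against controls.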

For test [3], the system named is Rattus norvegicus. As to the kind of experiment: In vivo dopaminergic activity was assessed by measuring the decrease of DA metabolite (HVA) levels in rat brain at dose 0.5 umol/kg. It is filed as functional. Also noted: scale not given: the % may be the effect or the level left. In short, it runs like this:
as §2

The test system of test [4] is Rattus norvegicus. As to the kind of experiment: In vivo dopaminergic activity was assessed by measuring the decrease of DA […] levels in rat brain at dose 0.25 umol/kg. It counts as functional. Also noted: scale not given: the % may be the effect or the level left. The method, boiled down: as §2
In test [5] the test system is Rattus norvegicus. Description: In vivo dopaminergic activity was assessed by measuring the decrease of DA […] levels in rat brain at dose 0.5 umol/kg. It counts as functional. Also noted: scale not given: the % may be the effect or the level left. In short, it runs like this:
as §2

For test [6], the system named is Rattus norvegicus. Description: In vivo dopaminergic activity was assessed by measuring the decrease of DA metabolite (DOPAC) levels in rat brain at dose 0.25 umol/kg. It counts as functional. Also noted: scale not given: the % may be the effect or the level left. In short, it runs like this: as §2
In test [7] the test system is Rattus norvegicus. As to the kind of experiment: In vivo dopaminergic activity was assessed by measuring the decrease of DA metabolite (DOPAC) levels in rat brain at dose 0.5 umol/kg. It is filed as functional. Also noted: scale not given: the % may be the effect or the level left. In short, it runs like this: as §2
For test [8], the target named is Dopamine receptor. Description: Inhibitory activity against [3H]NPA binding (0.45) to dopamine receptor in striata of female wistar rats. It counts as protein assay. In short, it runs like this:
as §1

Test [9] relates to Rattus norvegicus. Description: In vivo dopaminergic activity was assessed by measuring the decrease of DA metabolite (HVA) levels in rat brain at dose 10 umol/kg. It counts as functional. Also noted: scale not given: the % may be the effect or the level left. In short, it runs like this: as §2
Test [10] has as its system Rattus norvegicus. As to the kind of experiment: In vivo dopaminergic activity was assessed by measuring the decrease of DA metabolite (HVA) levels in rat brain at dose 5 umol/kg. Also noted: scale not given: the % may be the effect or the level left. It counts as functional. In short, it runs like this: as §2
Test [11] has as its system Rattus norvegicus. Description: In vivo dopaminergic activity was assessed by measuring the decrease of DA metabolite (DOPAC) levels in rat brain at dose 10 umol/kg. It is filed as functional. Also noted: scale not given: the % may be the effect or the level left. In short, it runs like this:
as §2

The subject of test [12] is Rattus norvegicus. As to the kind of experiment: In vivo dopaminergic activity was assessed by measuring the decrease of DA metabolite (DOPAC) levels in rat brain at dose 5 umol/kg. It counts as functional. Also noted: scale not given: the % may be the effect or the level left. The method, boiled down:
as §2

The test system of test [13] is Rattus norvegicus. Description: In vivo dopaminergic activity was assessed by measuring the decrease of DA […] levels in rat brain at dose 10 umol/kg. Also noted: scale not given: the % may be the effect or the level left. It is filed as functional. In short, it runs like this: as §2
For test [14], the system named is Rattus norvegicus. As to the kind of experiment: In vivo dopaminergic activity was assessed by measuring the decrease of DA […] levels in rat brain at dose 5 umol/kg. It is filed as functional. Also noted: scale not given: the % may be the effect or the level left. The method, boiled down:
as §2

The subject of test [15] is Rattus norvegicus. Description: In vivo dopaminergic activity was assessed by scoring stereotyped behavior in rats at dose 0.5 umol/kg. It counts as functional. The method, boiled down:
(§3)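 Rats dosed ip with drug in saline containing 0.1% sodium bisulfite. Stereotyped behaviour scored over 30 min after injection by a published rating method.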

The test system of test [16] is Rattus norvegicus. As to the kind of experiment: In vivo dopaminergic activity was assessed by scoring stereotyped behavior in rats at dose 10 umol/kg. It is filed as functional. In short, it runs like this:
as §3

Test [17] relates to Rattus norvegicus. Description: In vivo dopaminergic activity was assessed by scoring stereotyped behavior in rats at dose 5 umol/kg. It counts as functional. In short, it runs like this:
as §3

Test [18] deals with Rattus norvegicus. As to the kind of experiment: In vivo dopaminergic activity was assessed by scoring stereotyped behavior in rats at dose 0.25 umol/kg. It counts as functional. In short, it runs like this: as §3

The compound `CCCN(CCC)C1CCc2c(ccc(O)c2O)C1` (racemic) showed an IC50 at Dopamine receptor [1] of 4 nM. In addition, the Control in the test on Rattus norvegicus [2] was determined as 36.2%; in the test with Rattus norvegicus [3], 47.6%; in the test with Rattus norvegicus [4] it was 103%; in the test on Rattus norvegicus [5], 114.9%; with Rattus norvegicus [6], 61%; in the test on Rattus norvegicus [7] it was 58.5%.
The compound `CCCN(CCC)C1CCc2c(ccc(O)c2O)C1` (single isomer, unassigned; (+)) yielded an IC50 at Dopamine receptor [8] of 400 nM. For the same compound, the Control in the test with Rattus norvegicus [3] was 86.5%; in the test with Rattus norvegicus [9], less than 41.2%; with Rattus norvegicus [10] it was less than 48.6%; with Rattus norvegicus [11], less than 60.1%; in the test on Rattus norvegicus [12], 68.9%; in the test on Rattus norvegicus [5], 109.4%. Moreover, the Control in the test on Rattus norvegicus [13] is given as less than 125.8%; with Rattus norvegicus [14], 115%; with Rattus norvegicus [7], 93.3%. In addition, the Stereotypy score in the test with Rattus norvegicus [15] is given as 0; with Rattus norvegicus [16] it was 3; in the test on Rattus norvegicus [17], 3.
Take `CCCN(CCC)C1CCc2c(ccc(O)c2O)C1` (single isomer, unassigned; (-)): the IC50 on Dopamine receptor [8] is 2.5 nM. Besides, the Control in the test with Rattus norvegicus [2] was less than 42.5%; with Rattus norvegicus [3], less than 42.6%; in the test on Rattus norvegicus [4] it was 98.4%; in the test on Rattus norvegicus [5], 114.2%; in the test with Rattus norvegicus [6], less than 53.7%; in the test with Rattus norvegicus [7], less than 58%. The Stereotypy score in the test with Rattus norvegicus [18] and with Rattus norvegicus [15] was 4 each time.
